43 molecules from ChEMBL document CHEMBL1782048, “Novel 1-(2-aminopyrazin-3-yl)methyl-2-thioureas as potent inhibitors of mitogen-activated protein kinase-activated protein kinase 2 (MK-2)” (Bioorg Med Chem Lett, 2009) can be followed below.

In data set [1] the target is MAP kinase-activated protein kinase 2 (Homo sapiens, UniProt P49137). Nature of the data set: Inhibition of MK2 using biotin-LCAYSRALSRQLSSGVSEIRH substrate.
The test system of a further data set is THP-1. Nature of the data set: Inhibition of LPS-induced TNFalpha production in human THP1 cells after 4 hrs by ELISA. Conditions: THP-1, 4 h. Background: In an ELISA, binding on a coated surface is turned into a signal by an enzyme label.
The test system of the next data set is Mus musculus. Description: Antiinflammatory activity in BALB/c mouse assessed as inhibition of LPS-stimulated TNFalpha production at 10 mg/kg, iv after 1.5 hrs. It is filed as functional. The essentials: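 Female Balb/c mice, 12 weeks old, dosed iv at 10 mg/kg in DMSO/Cremophor/saline (or vehicle alone) just before injection of 10 µg/mouse LPS (E. coli serotype 0111:B4) plus 800 mg/kg D-galactosamine in saline. Animals euthanized 90 min later; plasma TNF measured by ELISA.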

The species named for the next data set is Rattus norvegicus. Description: Normalized AUC in rat. The class given is ADME, organism-based. The following applies: in vivo.
A short description of data set [2]: Oral bioavailability AUC in rat. It is filed as ADME, organism-based. The following applies: in vivo.
Data set [3] is described as follows: Inhibition of AMPK at 10 uM.
Data set [4] concerns the target Ribosomal protein S6 kinase alpha-5 (Homo sapiens) (UniProt O75582). Description: Inhibition of RPS6KA5 at 10 uM.
Data set [5] deals with Ribosomal protein S6 kinase alpha-1 (Homo sapiens) (UniProt Q15418). Description: Inhibition of RPS6KA1 at 10 uM.
A short description of data set [6]: Clearance in rat. Conditions: in vivo. The class given is ADME, organism-based.
Data set [7] in a line: Half life in rat. The following applies: in vivo. It is filed as ADME, organism-based.
In data set [8] the target is T1, MAP kinase-activated protein kinase 5 (Homo sapiens) (UniProt Q8IW41).
T1 sequence (whole entry): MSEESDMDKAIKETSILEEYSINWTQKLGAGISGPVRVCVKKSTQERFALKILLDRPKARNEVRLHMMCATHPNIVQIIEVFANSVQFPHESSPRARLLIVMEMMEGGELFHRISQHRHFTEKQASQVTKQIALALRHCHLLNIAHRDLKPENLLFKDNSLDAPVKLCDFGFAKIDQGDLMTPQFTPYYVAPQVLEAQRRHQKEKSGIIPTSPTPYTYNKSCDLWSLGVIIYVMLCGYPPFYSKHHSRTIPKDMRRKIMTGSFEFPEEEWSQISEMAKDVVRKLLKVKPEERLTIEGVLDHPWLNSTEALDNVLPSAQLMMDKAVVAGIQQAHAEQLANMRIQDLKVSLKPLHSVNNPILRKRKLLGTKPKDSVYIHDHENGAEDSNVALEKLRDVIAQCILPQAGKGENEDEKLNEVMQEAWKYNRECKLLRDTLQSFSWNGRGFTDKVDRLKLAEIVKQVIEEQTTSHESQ
Nature of the data set: Inhibition of MK5 at 1 uM.

MAP kinase-activated protein kinase 2, sequence (P49137 whole entry): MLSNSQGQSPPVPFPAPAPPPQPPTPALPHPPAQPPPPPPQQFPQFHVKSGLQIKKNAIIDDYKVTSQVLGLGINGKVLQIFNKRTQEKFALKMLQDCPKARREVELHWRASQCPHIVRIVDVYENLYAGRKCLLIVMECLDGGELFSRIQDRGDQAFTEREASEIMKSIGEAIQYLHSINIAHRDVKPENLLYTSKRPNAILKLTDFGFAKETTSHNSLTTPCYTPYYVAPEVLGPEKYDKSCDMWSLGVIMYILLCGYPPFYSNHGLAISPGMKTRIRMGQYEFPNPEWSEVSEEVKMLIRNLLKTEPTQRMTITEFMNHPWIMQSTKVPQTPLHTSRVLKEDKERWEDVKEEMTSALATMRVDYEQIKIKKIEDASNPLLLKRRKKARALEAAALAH
Ribosomal protein S6 kinase alpha-5 (Homo sapiens), sequence (O75582 whole entry, looked up): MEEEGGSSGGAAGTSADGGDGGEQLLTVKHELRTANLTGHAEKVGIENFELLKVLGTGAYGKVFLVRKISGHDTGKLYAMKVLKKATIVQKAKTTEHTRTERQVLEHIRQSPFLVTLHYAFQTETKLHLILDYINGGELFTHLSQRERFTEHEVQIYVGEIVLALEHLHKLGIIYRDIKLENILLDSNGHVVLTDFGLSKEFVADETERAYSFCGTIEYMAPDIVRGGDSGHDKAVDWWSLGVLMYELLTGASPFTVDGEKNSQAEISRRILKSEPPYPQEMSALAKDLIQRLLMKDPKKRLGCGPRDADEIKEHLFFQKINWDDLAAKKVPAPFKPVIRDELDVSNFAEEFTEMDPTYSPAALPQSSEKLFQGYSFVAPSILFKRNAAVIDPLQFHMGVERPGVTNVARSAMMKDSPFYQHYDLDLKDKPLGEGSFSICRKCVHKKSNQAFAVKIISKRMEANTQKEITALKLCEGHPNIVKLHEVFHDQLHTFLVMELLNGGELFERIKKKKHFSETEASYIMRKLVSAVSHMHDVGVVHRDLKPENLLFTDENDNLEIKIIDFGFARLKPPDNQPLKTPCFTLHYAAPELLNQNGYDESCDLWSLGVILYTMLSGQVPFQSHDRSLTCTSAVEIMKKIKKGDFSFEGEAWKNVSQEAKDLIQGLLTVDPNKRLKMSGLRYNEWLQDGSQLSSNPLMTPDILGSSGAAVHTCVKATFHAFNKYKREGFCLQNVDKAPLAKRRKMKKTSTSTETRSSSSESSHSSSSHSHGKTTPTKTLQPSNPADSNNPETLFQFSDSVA
Ribosomal protein S6 kinase alpha-1 (Homo sapiens), sequence (Q15418 whole entry): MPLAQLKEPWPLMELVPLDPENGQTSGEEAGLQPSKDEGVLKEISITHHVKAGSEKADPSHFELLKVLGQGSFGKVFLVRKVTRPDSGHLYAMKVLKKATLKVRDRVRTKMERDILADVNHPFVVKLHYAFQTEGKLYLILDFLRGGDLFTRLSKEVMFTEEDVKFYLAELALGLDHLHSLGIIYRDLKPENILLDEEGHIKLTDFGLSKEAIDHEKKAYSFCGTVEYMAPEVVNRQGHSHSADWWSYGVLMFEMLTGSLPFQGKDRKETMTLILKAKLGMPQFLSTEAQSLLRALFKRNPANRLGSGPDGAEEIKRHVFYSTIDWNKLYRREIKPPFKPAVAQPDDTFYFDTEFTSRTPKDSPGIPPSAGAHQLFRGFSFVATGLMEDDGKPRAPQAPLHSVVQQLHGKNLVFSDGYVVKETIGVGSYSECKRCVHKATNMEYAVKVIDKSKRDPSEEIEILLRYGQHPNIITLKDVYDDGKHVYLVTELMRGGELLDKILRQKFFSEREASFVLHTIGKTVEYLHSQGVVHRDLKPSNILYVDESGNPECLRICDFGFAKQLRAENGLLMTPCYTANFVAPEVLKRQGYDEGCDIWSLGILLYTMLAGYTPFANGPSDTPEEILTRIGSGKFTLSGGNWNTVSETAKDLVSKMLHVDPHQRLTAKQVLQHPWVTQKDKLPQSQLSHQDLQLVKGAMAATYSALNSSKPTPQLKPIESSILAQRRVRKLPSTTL

For the molecule `Cc1cnc(N)c(CNC(=S)Nc2ccc3[nH]c(=O)sc3c2)n1`, in data set [1], the IC50 (as a rule, the concentration at which inhibition is half-maximal) is 15 µM.
In the case of `Cc1cnc(N)c(CNC(=S)Nc2ccc(NC(=O)c3ccccc3)cc2)n1`, the IC50 in data set [1] turned out to be 0.58 µM.
Still for that read-out and setting: the figure for `Nc1ncc(Cl)nc1CNC(=S)Nc1ccc(Cl)cc1Cl` is 4.3 µM.
Regarding `CC(C)(C)OC(=O)Nc1ccc(NC(=S)NCc2nc(C3CC3)cnc2N)cc1`, in the data set on THP-1, the IC50 was 3.2 µM.
For `CC(C)(C)NC(=S)NCc1nc(Cl)cnc1N`, half-maximal inhibition in data set [1] (IC50) was put at 2.5 µM.
In turn, `Nc1ncc(Cl)nc1CNC(=S)Nc1ccc(Cl)cc1` gave a concentration for half-maximal inhibition (IC50) in data set [1] of 3.7 µM.
On the same count and under the same terms, the figure for `Cc1cnc(N)c(CNC(=S)Nc2ccc3c(c2)[nH]c(=O)n3C)n1` is > 20 µM; for `Cc1ccc(NC(=S)NCc2nc(Cl)cnc2N)cc1` it is 2.7 µM.
Same read-out and setting: the figure for `Cc1cnc(N)c(CNC(=S)Nc2ccc(NC(=O)Cc3ccccc3)cc2)n1` is 3.8 µM; for `Nc1ncc(Cl)nc1CNC(=S)NC(=O)c1ccccc1` it is 91 µM; for `Nc1ncc(Cl)nc1CNC(=S)Nc1ccccc1F` it is 2 µM.
Same read-out and setting: to `Nc1ncc(C(F)(F)F)nc1CNC(=S)Nc1ccccc1` belongs > 50 µM; to `Nc1ncc(Cl)nc1CNC(=S)NC1CC1`, 12 µM.
Regarding `Nc1ncc(Cl)nc1CNC(=S)NCCc1ccccc1`, the IC50 in [1] is > 50 µM.
Same read-out and setting: to `Nc1ncc(Cl)nc1CNC(=S)Nc1cccc(Cl)c1` belongs 11.3 µM; to `CC(C)NC(=S)NCc1nc(Cl)cnc1N`, 13 µM.
Take `CCCc1cnc(N)c(CNC(=S)Nc2ccc(NC(=O)OC(C)(C)C)cc2)n1`: the inhibition in vivo (as a rule, the relative decrease from the control value, in per cent) at 10 mg/kg in the data set with Mus musculus came to 62%. Moreover, the IC50 with THP-1 amounted to 3 µM; in data set [1], 0.045 µM. The AUC/dose in the data set listed under Rattus norvegicus amounted to 3.3 µM·kg·h/mg. Further, in [2], the bioavailability – broadly, dose-corrected exposure relative to a reference, in per cent – is 19%. Further, the inhibition in data set [3], in data set [4] and in data set [5] was > 70% each time. Also, the clearance (usually the volume of plasma or blood freed of the substance per unit of time) in data set [6] was determined as 0.15 L/h/kg. Besides, the half-life (in general, the time in which the quantity being followed falls by half) in data set [7] was 48 min.
`CSc1nc(N)c(CNC(=S)Nc2ccccc2)nc1Cl`: the half-maximal inhibitory concentration (IC50) in data set [1] was > 50 µM.
Take `CN(C)c1nc(N)c(CNC(=S)Nc2ccccc2)nc1Cl`: in [1], the IC50 is > 50 µM.
The same measure, in the same setting: the figure for `Cc1cnc(N)c(CNC(=S)Nc2ccc(NC(=O)Oc3ccccc3)cc2)n1` is 0.73 µM; for `Nc1ncc(Cl)nc1CNC(=S)Nc1ccc(Cl)c(Cl)c1` it is 40 µM.
Regarding `Cc1cnc(N)c(CNC(=S)Nc2ccc3c(c2)CC(=O)N3)n1`, the midpoint of inhibition in data set [1], the IC50, lay at 27 µM.
`Nc1ncc(Cl)nc1CNC(=S)NCc1ccccc1`: in data set [1], the half-inhibitory concentration (IC50) came to 36 µM.
Consider `CCCc1cnc(N)c(CNC(=S)Nc2ccc3[nH]c(=O)oc3c2)n1`, for which the inhibition in vivo at 10 mg/kg with Mus musculus was 70%. Inhibition in the data set on THP-1 was half-maximal at 0.75 µM (IC50). In the data set filed under Rattus norvegicus, the AUC/dose was 0.3 µM·kg·h/mg. The same molecule returned a bioavailability in [2] of 8%. In [6], this molecule had a clearance of 0.774 L/h/kg. In data set [8], the inhibition (as a rule, the share of the control response that was lost under treatment) was > 70%. The same molecule showed a half-life in data set [7] of 18 min.
For `Nc1ncc(Cl)nc1CNC(=S)Nc1ccccc1-c1ccccc1`, in [1], the concentration for half-maximal inhibition (IC50) is > 20 µM.
In the data set with THP-1, `CCc1cnc(N)c(CNC(=S)Nc2ccc(NC(=O)OC(C)(C)C)cc2)n1` gave an IC50 of 4 µM.
In data set [1], `Nc1ncc(Cl)nc1CNC(=S)Nc1cc(Cl)cc(Cl)c1` had an IC50 of 27 µM.
As for `Nc1ncc(C2CC2)nc1CNC(=S)Nc1ccc2[nH]c(=O)oc2c1`, the inhibition in vivo at 10 mg/kg with Mus musculus is 75%. The half-maximal inhibitory concentration (IC50) in the data set on THP-1 came to 1.7 µM; in [1], 0.015 µM.
For `CCOc1nc(N)c(CNC(=S)Nc2ccccc2)nc1Cl`, the IC50 in data set [1] was > 50 µM.
As for `Cc1cnc(N)c(CNC(=S)Nc2ccc3oc(=O)[nH]c3c2)n1`, in data set [1], the IC50 came to 14 µM.
Same read-out and setting: to `Nc1ccc(NC(=S)NCc2nc(Cl)cnc2N)cc1` belongs 2 µM.
`CC(C)(C)NC(=O)Nc1ccc(NC(=S)NCc2nc(C3CC3)cnc2N)cc1` had an IC50 in the data set with THP-1 of 1.4 µM.
`Nc1ncc(Cl)nc1CNC(=S)Nc1ccc(-n2cnnn2)cc1`: the IC50 in data set [1] is > 40 µM.
On to `Nc1ncc(Cl)nc1CNC(=S)NC1CCCC1`, for which the 50% inhibitory concentration (IC50) in data set [1] came to 53 µM.
On to `Nc1ncc(Cl)nc1CNC(=S)Nc1ccc(Br)cc1`, for which half-maximal inhibition in data set [1] (IC50) required 3.1 µM.
On to `Cc1cccc(NC(=S)NCc2nc(Cl)cnc2N)c1`, for which half-maximal inhibition in [1] (IC50) was put at 9.3 µM.
As to `Cc1cnc(N)c(CNC(=S)Nc2ccc3[nH]c(=O)[nH]c3c2)n1`, in data set [1], half-maximal inhibition (IC50) was put at 15 µM.
Regarding `Cc1ccccc1NC(=S)NCc1nc(Cl)cnc1N`, in data set [1], the IC50 was 3.6 µM.
The molecule `Nc1ncc(Cl)nc1CNC(=S)Nc1cccc2ccccc12` came in with an IC50 in data set [1] of 3.2 µM.
`CCCCc1cnc(N)c(CNC(=S)Nc2ccc3[nH]c(=O)oc3c2)n1`: 3.8 µM corresponded to half-maximal inhibition with THP-1 (IC50).
The molecule `Nc1ncc(Cl)nc1CNC(=S)NC1CCCCCC1` came in with an IC50 in data set [1] of 35 µM.
The same measure, in the same setting: to `CCN(CC)CCCNC(=S)NCc1nc(Cl)cnc1N` belongs > 50 µM.
In data set [1], `Nc1ncc(Cl)nc1CNC(=S)Nc1ccccc1Cl` registered an IC50 of 1.1 µM.
